Here are results for six compounds from ChEMBL document CHEMBL1156530, “Novel conantokins from Conus parius venom are specific antagonists of N-methyl-D-aspartate receptors” (J Biol Chem, 2007).

One may read the IC50 as the concentration at which inhibition is half-maximal.

Assay [1] addresses Glutamate receptor ionotropic, NMDA 2C (Rattus norvegicus, UniProt P35439+Q00961). Description: Inhibition of rat NMDA NR2C receptor expressed in xenopus oocytes coexpressing NMDA NR13b assessed as effect on glycine-induced current response at -70 mV by voltage clamp method. It is filed as cell-based, Oocyte. Summed up:
(§1)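 Xenopus oocytes expressing rat NR1-3b with one NR2 subunit (A–D), voltage-clamped at -70 mV. Perfusion was Mg2+-free ND96 (pH 7.2–7.5) with 0.1 mg/ml BSA. Peptide was applied in a static bath for 5–10 min; the agonist-evoked current was then expressed as % of the pre-peptide current. IC50s were taken from concentration-response curves, n ≥ 3 per point.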

The target of assay [2] is Glutamate receptor ionotropic, NMDA 2D (Rattus norvegicus, UniProt P35439+Q62645). Kind of assay: Inhibition of rat NMDA NR2D receptor expressed in xenopus oocytes coexpressing NMDA NR13b assessed as effect on glycine-induced current response at -70 mV by voltage clamp method. It counts as cell-based, Oocyte. The procedure, abridged: as §1
Assay [3] has as its target Glutamate receptor ionotropic, NMDA 2B (Rattus norvegicus, UniProt P35439+Q00960). Description: Inhibition of rat NMDA NR2B receptor expressed in xenopus oocytes coexpressing NMDA NR13b assessed as effect on glycine-induced current response at -70 mV by voltage clamp method. It counts as cell-based, Oocyte. Summed up:
as §1

Assay [4] concerns the target Glutamate receptor ionotropic, NMDA 2A (Rattus norvegicus, UniProt P35439+Q00959). Kind of assay: Inhibition of rat NMDA NR2A receptor expressed in xenopus oocytes coexpressing NMDA NR13b assessed as effect on glycine-induced current response at -70 mV by voltage clamp method. It counts as cell-based, Oocyte. The procedure, abridged: as §1
Assay [5] concerns Mus musculus. Description: Induction of sleep in intracranially dosed 10-day old Swiss-Webster mouse assessed as average onset of deep sleep at 0.5 nmol. It counts as functional. Summed up: (§2)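 Intracranial injection of synthetic peptide (0.5, 1 or 5 nmol) in 20 μl normal saline into 10-day-old Swiss-Webster mice, 2–6 per dose. Con-G served as positive control and saline as negative control. Deep-sleep onset was the time at which a mouse no longer tried to right itself after being rolled onto its back; onset times were averaged.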

For assay [6], the system named is Mus musculus. Description: Induction of sleep in intracranially dosed 10-day old Swiss-Webster mouse assessed as average onset of deep sleep at 1 nmol. It is filed as functional. The procedure, abridged:
as §2

Assay [7] has as its system Mus musculus. Kind of assay: Induction of sleep in intracranially dosed 10-day old Swiss-Webster mouse assessed as average onset of deep sleep at 5 nmol. It is filed as functional. The procedure, abridged: as §2
The species named for assay [8] is Rattus norvegicus. Description: Selectivity ratio, IC50 for rat NMDA NR2A receptor to IC50 for rat NMDA NR2D receptor. Summed up:
(§3)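 Ratios of IC50s taken from oocyte concentration-response curves for rat NR1-3b co-expressed with NR2A, NR2B or NR2D, recorded at -70 mV in Mg2+-free ND96 with 5–10-min static-bath peptide application, n ≥ 3 per point.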

Assay [9] deals with Mus musculus. Description: Induction of hyperactivity intracranially dosed 24-day old Swiss-Webster mouse. It counts as functional, organism-based. Summed up: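 Intracranial injection of 2 nmol peptide in 20 μl normal saline (29-gauge needle) into 24-day-old mice (12.2–12.8 g). An equal volume of saline served as negative control. Mice were watched in cages for hyperactivity: continuous walking, excessive grooming and climbing of the cage wall.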

The species entered for assay [10] is Rattus norvegicus. Kind of assay: Selectivity ratio, IC50 for rat NMDA NR2D receptor to IC50 for rat NMDA NR2B receptor. Summed up: as §3
Assay [11] concerns the target Glutamate receptor ionotropic, NMDA 2B (Rattus norvegicus) (UniProt Q00960). Description: Inhibition of rat NMDA NR2B receptor expressed in xenopus oocytes coexpressing NMDA NR13b assessed as effect on glycine-induced current response at 1 uM at -70 mV by voltage clamp method. It counts as cell-based. The note with it: Oocyte. The procedure, abridged:
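Oocytes expressing rat NR1-3b/NR2B, voltage-clamped at -70 mV in Mg2+-free ND96 with 0.1 mg/ml BSA. Baseline currents were recorded, followed by a 10-min static-bath buffer control. Then 1 μM peptide was applied in a static bath for 10 min, and the next agonist-evoked current was expressed as % of the pre-peptide amplitude.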

Each structure is given as a SMILES string. Calls of active or inactive are those of the source. No cut-off for these calls is given here. Non-standard residues stand in square brackets, D forms with d. Residues, ends and D or L forms follow the SMILES beside them. Gla = N[C@@H](CC(C(=O)O)C(=O)O)C(=O)O; Hyp = O=C(O)[C@@H]1C[C@@H](O)CN1

Sequence of Glutamate receptor ionotropic, NMDA 2D (Q62645 whole entry, one chain of several): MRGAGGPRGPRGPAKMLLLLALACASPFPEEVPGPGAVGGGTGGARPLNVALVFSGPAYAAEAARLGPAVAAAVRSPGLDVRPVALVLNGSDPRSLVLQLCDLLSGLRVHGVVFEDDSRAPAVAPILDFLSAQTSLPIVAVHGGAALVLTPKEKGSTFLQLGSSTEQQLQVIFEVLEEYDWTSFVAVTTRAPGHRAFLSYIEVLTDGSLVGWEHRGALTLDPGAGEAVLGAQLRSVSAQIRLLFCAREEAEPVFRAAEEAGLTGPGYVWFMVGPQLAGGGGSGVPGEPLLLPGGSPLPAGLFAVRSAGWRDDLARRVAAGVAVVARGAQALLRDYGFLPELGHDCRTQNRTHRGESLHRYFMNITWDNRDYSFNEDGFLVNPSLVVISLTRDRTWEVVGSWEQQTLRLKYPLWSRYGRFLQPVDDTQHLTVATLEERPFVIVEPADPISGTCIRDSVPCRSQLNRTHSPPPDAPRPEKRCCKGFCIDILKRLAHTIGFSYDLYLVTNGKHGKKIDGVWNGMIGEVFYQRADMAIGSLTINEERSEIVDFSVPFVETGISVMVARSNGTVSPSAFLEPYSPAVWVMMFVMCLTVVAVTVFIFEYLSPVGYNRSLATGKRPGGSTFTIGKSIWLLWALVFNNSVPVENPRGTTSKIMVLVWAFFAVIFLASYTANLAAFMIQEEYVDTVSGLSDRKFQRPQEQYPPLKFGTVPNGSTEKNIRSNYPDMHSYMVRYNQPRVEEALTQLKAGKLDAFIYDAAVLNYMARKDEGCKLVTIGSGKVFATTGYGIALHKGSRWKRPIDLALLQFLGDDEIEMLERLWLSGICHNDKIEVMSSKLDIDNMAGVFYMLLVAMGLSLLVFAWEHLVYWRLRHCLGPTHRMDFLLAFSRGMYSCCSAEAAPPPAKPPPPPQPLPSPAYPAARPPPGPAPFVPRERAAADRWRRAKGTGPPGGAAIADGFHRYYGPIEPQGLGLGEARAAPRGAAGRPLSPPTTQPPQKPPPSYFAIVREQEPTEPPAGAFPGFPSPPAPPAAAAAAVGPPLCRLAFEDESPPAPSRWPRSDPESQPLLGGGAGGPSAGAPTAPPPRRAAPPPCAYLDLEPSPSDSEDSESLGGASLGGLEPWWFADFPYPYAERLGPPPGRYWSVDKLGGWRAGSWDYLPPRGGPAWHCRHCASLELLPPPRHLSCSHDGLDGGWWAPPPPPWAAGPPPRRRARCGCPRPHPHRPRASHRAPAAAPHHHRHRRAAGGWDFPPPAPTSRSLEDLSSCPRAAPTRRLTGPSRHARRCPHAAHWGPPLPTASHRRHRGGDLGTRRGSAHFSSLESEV
Sequence of Glutamate receptor ionotropic, NMDA 2C (Q00961 whole entry, the tested form may be a part, one chain of several): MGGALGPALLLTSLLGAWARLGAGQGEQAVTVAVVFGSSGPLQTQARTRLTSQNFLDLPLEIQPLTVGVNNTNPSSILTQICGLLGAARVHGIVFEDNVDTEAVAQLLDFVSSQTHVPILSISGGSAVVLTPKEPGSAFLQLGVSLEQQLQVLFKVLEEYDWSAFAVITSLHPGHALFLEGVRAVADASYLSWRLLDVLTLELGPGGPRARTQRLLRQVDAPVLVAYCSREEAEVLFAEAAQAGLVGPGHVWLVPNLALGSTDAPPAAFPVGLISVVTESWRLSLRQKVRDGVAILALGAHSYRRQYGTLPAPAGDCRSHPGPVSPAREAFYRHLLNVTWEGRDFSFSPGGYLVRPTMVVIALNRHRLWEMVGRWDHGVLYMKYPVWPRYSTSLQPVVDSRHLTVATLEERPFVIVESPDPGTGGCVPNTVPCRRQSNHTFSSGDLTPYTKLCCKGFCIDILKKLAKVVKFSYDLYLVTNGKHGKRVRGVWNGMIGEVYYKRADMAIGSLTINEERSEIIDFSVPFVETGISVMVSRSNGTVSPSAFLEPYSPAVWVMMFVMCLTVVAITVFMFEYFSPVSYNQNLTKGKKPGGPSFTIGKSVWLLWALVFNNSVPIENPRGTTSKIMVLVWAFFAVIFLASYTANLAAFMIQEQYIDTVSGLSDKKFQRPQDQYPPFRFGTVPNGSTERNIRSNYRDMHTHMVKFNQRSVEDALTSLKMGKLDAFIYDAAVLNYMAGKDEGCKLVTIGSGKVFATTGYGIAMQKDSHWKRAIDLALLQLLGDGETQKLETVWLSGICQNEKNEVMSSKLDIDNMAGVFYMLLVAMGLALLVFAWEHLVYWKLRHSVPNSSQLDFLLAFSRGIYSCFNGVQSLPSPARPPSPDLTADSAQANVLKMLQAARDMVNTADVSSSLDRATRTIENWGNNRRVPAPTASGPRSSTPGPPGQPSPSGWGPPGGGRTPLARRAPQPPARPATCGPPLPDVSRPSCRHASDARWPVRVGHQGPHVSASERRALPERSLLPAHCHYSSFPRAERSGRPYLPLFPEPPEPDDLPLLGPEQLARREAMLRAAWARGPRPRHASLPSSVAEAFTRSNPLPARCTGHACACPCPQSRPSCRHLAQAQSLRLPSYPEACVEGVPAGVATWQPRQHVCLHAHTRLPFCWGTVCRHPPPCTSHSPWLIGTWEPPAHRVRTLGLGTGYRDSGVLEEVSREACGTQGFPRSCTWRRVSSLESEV
Sequence of Glutamate receptor ionotropic, NMDA 2A (Q00959 whole entry, one chain of several): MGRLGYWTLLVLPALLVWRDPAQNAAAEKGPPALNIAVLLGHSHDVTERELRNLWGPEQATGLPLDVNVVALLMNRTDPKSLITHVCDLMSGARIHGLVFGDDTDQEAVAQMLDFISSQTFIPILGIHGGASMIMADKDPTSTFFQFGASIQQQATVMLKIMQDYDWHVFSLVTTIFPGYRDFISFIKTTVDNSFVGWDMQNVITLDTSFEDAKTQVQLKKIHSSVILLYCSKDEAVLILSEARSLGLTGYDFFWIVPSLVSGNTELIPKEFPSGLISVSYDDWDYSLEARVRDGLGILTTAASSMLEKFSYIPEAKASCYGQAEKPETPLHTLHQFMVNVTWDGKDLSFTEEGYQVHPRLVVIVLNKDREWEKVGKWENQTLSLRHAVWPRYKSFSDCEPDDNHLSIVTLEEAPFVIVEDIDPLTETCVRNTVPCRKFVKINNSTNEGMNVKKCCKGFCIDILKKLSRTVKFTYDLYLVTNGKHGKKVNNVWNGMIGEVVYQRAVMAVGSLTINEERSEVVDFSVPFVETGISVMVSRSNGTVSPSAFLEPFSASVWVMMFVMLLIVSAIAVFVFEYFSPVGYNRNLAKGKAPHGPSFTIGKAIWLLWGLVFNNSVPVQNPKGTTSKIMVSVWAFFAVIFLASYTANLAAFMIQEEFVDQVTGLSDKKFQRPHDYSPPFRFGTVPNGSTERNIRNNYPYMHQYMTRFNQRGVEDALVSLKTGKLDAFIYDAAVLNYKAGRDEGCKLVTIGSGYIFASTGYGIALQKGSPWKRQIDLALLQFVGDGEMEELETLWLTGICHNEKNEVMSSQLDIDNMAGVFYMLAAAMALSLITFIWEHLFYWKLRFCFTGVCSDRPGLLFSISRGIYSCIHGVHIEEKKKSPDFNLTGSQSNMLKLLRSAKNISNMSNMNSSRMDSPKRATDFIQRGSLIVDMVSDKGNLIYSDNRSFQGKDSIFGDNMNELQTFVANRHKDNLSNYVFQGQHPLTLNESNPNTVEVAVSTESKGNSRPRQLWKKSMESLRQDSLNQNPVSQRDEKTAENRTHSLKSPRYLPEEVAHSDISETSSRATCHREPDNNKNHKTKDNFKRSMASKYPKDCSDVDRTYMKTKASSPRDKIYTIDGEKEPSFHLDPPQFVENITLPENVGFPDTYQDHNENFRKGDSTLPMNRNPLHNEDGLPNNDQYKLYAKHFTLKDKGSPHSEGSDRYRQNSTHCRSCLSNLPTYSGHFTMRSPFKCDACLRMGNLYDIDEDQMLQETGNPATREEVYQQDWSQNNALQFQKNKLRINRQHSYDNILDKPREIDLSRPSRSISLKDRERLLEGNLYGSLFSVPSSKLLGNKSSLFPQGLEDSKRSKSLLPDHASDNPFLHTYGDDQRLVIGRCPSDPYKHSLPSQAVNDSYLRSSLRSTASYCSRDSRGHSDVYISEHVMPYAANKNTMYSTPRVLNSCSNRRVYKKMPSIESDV

Turning to `CC[C@H](C)[C@H](NC(=O)[C@H](CCCCN)NC(=O)CNC(=O)[C@H](Cc1ccc(O)cc1)NC(=O)[C@H](CCCCN)NC(=O)[C@H](CC(C)C)NC(=O)[C@H](CCC(N)=O)NC(=O)[C@H](Cc1ccc(O)cc1)NC(=O)[C@H](CC(C(=O)O)C(=O)O)NC(=O)[C@H](CCCN=C(N)N)NC(=O)[C@@H](NC(=O)[C@H](C)NC(=O)[C@H](CC(C(=O)O)C(=O)O)NC(=O)[C@H](C)NC(=O)[C@H](Cc1ccc(O)cc1)NC(=O)[C@H](CC(C(=O)O)C(=O)O)NC(=O)[C@@H]1C[C@@H](O)CN1C(=O)[C@H](CCC(=O)O)NC(=O)[C@@H](N)CC(=O)O)[C@@H](C)CC)C(=O)O` (H-DE[Hyp][Gla]YA[Gla]AIR[Gla]YQLKYGKI-OH), the half-maximal inhibitory concentration (IC50) in assay [1] was no less than 10 µM; in [2], 1000 nM; in assay [3], 500 nM; in assay [4], greater than 10 µM.

Consider `CC[C@H](C)[C@H](NC(=O)[C@H](CCCCN)NC(=O)CNC(=O)[C@H](Cc1ccc(O)cc1)NC(=O)[C@H](CCCCN)NC(=O)[C@H](CC(C)C)NC(=O)[C@H](CCC(N)=O)NC(=O)[C@H](Cc1ccc(O)cc1)NC(=O)[C@H](CC(C(=O)O)C(=O)O)NC(=O)[C@H](CCCNC(=N)N)NC(=O)[C@@H](NC(=O)[C@H](C)NC(=O)[C@H](CC(C(=O)O)C(=O)O)NC(=O)[C@H](C)NC(=O)[C@H](Cc1ccc(O)cc1)NC(=O)[C@H](CC(C(=O)O)C(=O)O)NC(=O)[C@@H]1C[C@@H](O)CN1C(=O)[C@H](CCC(=O)O)NC(=O)[C@@H](N)CC(=O)O)[C@@H](C)CC)C(=O)O` (H-DE[Hyp][Gla]YA[Gla]AIR[Gla]YQLKYGKI-OH), for which the Activity with Mus musculus [5] worked out at 17.5 min; with Mus musculus [6] it was 14 min; in the assay on Mus musculus [7], 9.7 min. Besides, the Ratio IC50 in the assay filed under Rattus norvegicus [8] was greater than 10; in the assay listed under Rattus norvegicus [10], 2. Besides, the outcome in the assay with Mus musculus [9] was Active.

For `CC[C@H](C)[C@H](NC(=O)[C@H](CCCCN)NC(=O)CNC(=O)[C@H](Cc1cnc[nH]1)NC(=O)[C@@H](NC(=O)[C@H](CC(C)C)NC(=O)[C@H](CCC(N)=O)NC(=O)[C@H](Cc1ccc(O)cc1)NC(=O)[C@H](CC(C(=O)O)C(=O)O)NC(=O)[C@H](CCCNC(=N)N)NC(=O)[C@@H](NC(=O)CNC(=O)[C@H](CC(C(=O)O)C(=O)O)NC(=O)[C@H](C)NC(=O)[C@H](Cc1ccc(O)cc1)NC(=O)[C@H](CC(C(=O)O)C(=O)O)NC(=O)[C@H](CC(=O)O)NC(=O)[C@H](CCC(=O)O)NC(=O)CN)[C@@H](C)CC)[C@@H](C)CC)C(=O)O` (H-GED[Gla]YA[Gla]GIR[Gla]YQLIHGKI-OH), the Activity is 18 min in the assay on Mus musculus [5], 12.2 min in the assay on Mus musculus [6] and 9 min in the assay on Mus musculus [7]. Also, the IC50 in assay [1] is no less than 10 µM; in assay [2] it was 1000 nM; in assay [3] it was 200 nM; in assay [4] it was greater than 10 µM. Besides, the outcome (in [11]; in the assay on Mus musculus [9]) was Active. The figures for the Ratio IC50 in the assay listed under Rattus norvegicus [8] and in the assay filed under Rattus norvegicus [10] were greater than 10 and 5, respectively.

For `CC(C)C[C@H](NC(=O)CNC(=O)[C@H](CC(C(=O)O)C(=O)O)NC(=O)[C@H](C)NC(=O)[C@H](Cc1c[nH]c2ccccc12)NC(=O)[C@H](CCCCN)NC(=O)[C@H](C)NC(=O)[C@@H](NC(=O)[C@H](CC(C(=O)O)C(=O)O)NC(=O)[C@@H]1C[C@@H](O)CN1C(=O)[C@H](CCC(=O)O)NC(=O)CN)C(C)C)C(=O)N[C@@H](CCCN=C(N)N)C(=O)N[C@@H](CC(C(=O)O)C(=O)O)C(=O)N[C@@H](CCCCN)C(=O)N[C@@H](C)C(=O)N[C@@H](C)C(=O)N[C@@H](CO)C(=O)N[C@@H](CC(N)=O)C(N)=O` (H-GE[Hyp][Gla]VAKWA[Gla]GLR[Gla]KAASN-NH2), the 50% inhibitory concentration (IC50) is no less than 10 µM in [1], 8000 nM in assay [2], 500 nM in assay [3] and greater than 10 µM in assay [4].

In the case of `CC(C)C[C@H](NC(=O)CNC(=O)[C@H](CC(C(=O)O)C(=O)O)NC(=O)[C@H](C)NC(=O)[C@H](Cc1c[nH]c2ccccc12)NC(=O)[C@H](CCCCN)NC(=O)[C@H](C)NC(=O)[C@@H](NC(=O)[C@H](CC(C(=O)O)C(=O)O)NC(=O)[C@@H]1C[C@@H](O)CN1C(=O)[C@H](CCC(=O)O)NC(=O)CN)C(C)C)C(=O)N[C@@H](CCCNC(=N)N)C(=O)N[C@@H](CC(C(=O)O)C(=O)O)C(=O)N[C@@H](CCCCN)C(=O)N[C@@H](C)C(=O)N[C@@H](C)C(=O)N[C@@H](CO)C(=O)N[C@@H](CC(N)=O)C(N)=O` (H-GE[Hyp][Gla]VAKWA[Gla]GLR[Gla]KAASN-NH2), the Activity in the assay on Mus musculus [5] amounted to 21 min; in the assay with Mus musculus [6], 16.5 min; in the assay with Mus musculus [7], 10.7 min. Besides, the Ratio IC50 was greater than 10 in the assay listed under Rattus norvegicus [8] and 16 in the assay listed under Rattus norvegicus [10]. Moreover, the outcome in the assay with Mus musculus [9] was Active.

For the compound `CC[C@H](C)[C@H](NC(=O)[C@H](CC(N)=O)NC(=O)[C@H](CC(C(=O)O)C(=O)O)NC(=O)[C@H](CCCNC(=N)N)NC(=O)[C@H](C)NC(=O)[C@H](CC(C)C)NC(=O)[C@H](CC(C(=O)O)C(=O)O)NC(=O)[C@H](C)NC(=O)[C@H](C)NC(=O)[C@H](CCSC)NC(=O)[C@H](CCCCN)NC(=O)[C@H](C)NC(=O)[C@@H](NC(=O)[C@H](CC(C(=O)O)C(=O)O)NC(=O)[C@H](CC(C(=O)O)C(=O)O)NC(=O)[C@H](CCC(=O)O)NC(=O)CN)C(C)C)C(=O)N[C@@H](C)C(=O)N[C@@H](CCCCN)C(=O)NCC(=O)N[C@@H](CS)C(=O)N[C@@H](CCCCN)C(=O)N[C@H](C(=O)N[C@@H](CC(N)=O)C(=O)N[C@@H](CS)C(=O)N[C@@H](Cc1ccc(O)cc1)C(=O)N1CCC[C@H]1C(=O)O)C(C)C` [CONANTOKIN-R], the IC50 in assay [1] is 7 µM; in assay [2], greater than 10000 nM; in assay [3], 1000 nM; in assay [4], 1 µM. Further, the Ratio IC50 in the assay listed under Rattus norvegicus [8] was less than 0.1; in the assay listed under Rattus norvegicus [10], greater than 10.
